Screens as filed in PubChem.
Only some compounds are listed: those with a hit (about 3% of all), similar ones and a draw of the others.
Cneo AK release: causes C. neoformans cell lysis; adenylate kinase release luminescence, 4 h; normalised: neutral wells 0, clomiphene wells 100; lysis activity, % at 15 µM; AID 651654; 360,000 tested, 0.2% active;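 active means mean lysis activity across replicates of at least 80%, whatever share of replicates individually reach that level; inactive means mean lysis activity below 80%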
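Material – Cryptococcus neoformans yeast cells · Quantity – 5 × 10^6 yeast cells/mL · Buffer or medium – YPD medium · Compound – single dose · Timing – 4 h static compound exposure, 37 °C, read 1 h post-reagent · Signal – adenylate kinase release luminescence · Read-out basis – lysis from increased AK signal · Benchmarks – Clomiphene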
PGC1a acetyl inh: lowers PGC1a acetylation signal in U2OS cells. 350,000 tested, 0.17% active. inhibition, % at 15.6 µM. AlphaScreen anti-acetyl-lysine; with virally co-expressed GCN5 acetyltransferase. AID 651687;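 active means every replicate shows inhibition of at least 40%; inconclusive means mean inhibition at least 40% but some replicate below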;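 further: 0% = neutral control wells and 100% = positive control wells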
Statin myotox sup: suppressors of simvastatin-induced myotoxicity in C2C12 myotubes; ATP luminescence, 48 h; scaled: DMSO 0, geranylgeraniol control 100; rescue of ATP level, % at 7.49 µM; 330,000 tested, 0.78% active;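 active means mean ATP rescue above about 67%, or every replicate alone reaching that limit, limit read from the data, passing the limit was not always enough; inconclusive means no clear call, values can overlap the other calls; inactive means mean under the limit and some replicate under it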;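 further: myotubes were challenged with 10 µM simvastatin during compound exposure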
S100A4 MyoIIA: S100A4-myosin IIA interaction inhibition; P26447; S100A4/TAMRA-MyoIIA peptide fluorescence polarization; inhibition, % at 10.7 µM; 360,000 tested, 0.14% active;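 active means mean inhibition of at least 70% across replicates, with every replicate also reaching that level; inconclusive means mean inhibition reaches 70% but some replicates fall short; inactive means mean inhibition below 70%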
Target sequence (P26447 whole entry, looked up): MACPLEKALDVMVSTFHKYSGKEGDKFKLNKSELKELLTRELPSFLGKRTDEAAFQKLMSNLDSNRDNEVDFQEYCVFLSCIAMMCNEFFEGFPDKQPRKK
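Compound dosing: one dose per compound; test system: human S100A4 monomer with TAMRA-labelled myosin IIA peptide; probe or stimulus: TAMRA-labelled myosin IIA heavy-chain peptide probe, 5 nM; medium: HEPES buffer with Ca2+, pH 7.2; schedule: 5 min incubation before reading; benchmarks: neutral control DMSO, positive control TFP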
Ecoli rRNA inh: inhibits bacterial ribosomal RNA function over humanized ribosomes. E. coli WT GFP vs humanized-ribosome RFP mutants, fluorescence, 24 h; stronger effect = lower value; DMSO median 0, no signal -100. GFP signal change (wild-type ribosome), % (test concentration not listed). 350,000 tested, 1.6% active. AID 720706;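 active means significant combined selectivity score with lowered wild-type GFP, culture density cut under 30%, mutant RFP and density less affected; inactive means any of these conditions unmet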
SIRT5 block: blocks human SIRT5 desuccinylation of peptide. AID 652115. 330,000 tested, 1.1% active. inhibition, % at 15 µM. Purified SirT5, succinyl-peptide AMC, trypsin-coupled fluorescence. Q9NXA8; in the data active means inhibition above about 15%; inconclusive means no clear call, values can overlap the other calls
Target sequence (Q9NXA8 whole entry, looked up): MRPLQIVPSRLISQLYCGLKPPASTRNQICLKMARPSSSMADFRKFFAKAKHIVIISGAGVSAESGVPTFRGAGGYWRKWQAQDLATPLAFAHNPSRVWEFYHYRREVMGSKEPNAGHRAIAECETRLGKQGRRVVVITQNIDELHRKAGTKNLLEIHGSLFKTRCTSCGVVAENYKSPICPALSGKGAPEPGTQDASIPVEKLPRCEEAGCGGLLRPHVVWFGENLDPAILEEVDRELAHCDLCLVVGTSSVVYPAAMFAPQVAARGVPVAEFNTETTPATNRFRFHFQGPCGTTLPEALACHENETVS
* hit, by the source's call; i = inactive; ? = inconclusive; / = not tested or not shown; ! = a repeat was not active.

SMILES	Cneo AK release	PGC1a acetyl inh	Statin myotox sup	S100A4 MyoIIA	Ecoli rRNA inh	SIRT5 block
COc1ccc(N=Nc2c(C)n[nH]c2C)cc1	0.5	/	14.5	-11.5	-16.1	3.4
C[C@@H]1CCCCO[C@H](CN(C)S(=O)(=O)c2cn(C)cn2)[C@@H](C)CN([C@@H](C)CO)C(=O)c2cc(NC(=O)Nc3ccccc3)ccc2O1	/	/	/	/	-0.1	/
COc1ccc(C#Cc2ccc([C@H]3[C@H]4CN(C(=O)c5ccncc5)CCCCN4[C@H]3CO)cc2)cc1	-0.7	10.5	97.9*	-0.8	-1.6	3.0
COc1ccccc1S(=O)(=O)N(C)C[C@@H]1Oc2cc(C#CCC(C)C)ccc2S(=O)(=O)N([C@H](C)CO)C[C@@H]1C	0.5	-14.0	-15.4	22.7	-0.8	22.9*!
COCCCN1C(=O)C(CC(=O)NC(c2ccccc2)c2ccccc2)CC(C(=O)N2CCOCC2)=C1C (stereo not drawn)	3.7	-1.2	-1.5	-2.0	15.6	29.4*
Cc1ccc(-c2csc(NCCn3c(-c4ccncc4)nc4cc(C(F)(F)F)ccc43)n2)cc1	-1.8	0.4	-11.1	-2.2	9.9	17.3*
C[C@@H]1CN([C@H](C)CO)C(=O)c2cc(NC(=O)CCC(F)(F)F)ccc2O[C@H]1CN(C)Cc1ccc(Oc2ccccc2)cc1	5.0	2.5	/	-23.2	-2.9	26.5*
CCCC#Cc1ccc2c(c1)O[C@@H](CN(C)C(=O)NC(C)C)[C@@H](C)CN([C@@H](C)CO)S2(=O)=O	0.6	-12.4	22.3	-42.5	1.5	1.1
COc1ccc(N=C2NC(=O)/C(=C/c3ccco3)S2)cc1	0.0	6.2	/	-2.8	-12.4	1.7
COCC#Cc1ccc([C@H]2[C@H]3CN(C(=O)C4CCOCC4)CC(=O)N3[C@H]2CO)cc1	/	14.4	/	22.9	1.8	0.7
CO[C@H]1CN(C)C(=O)c2ccc(NS(=O)(=O)c3ccc(C)cc3)cc2OC[C@@H](C)N(C(=O)NC(C)C)C[C@H]1C	/	-6.4	-22.6	/	-3.1	/
Cc1nc2sc(C(c3ccco3)N3CCN(c4ccccc4)CC3)c(O)n2n1 (stereo not drawn)	0.4	/	-0.3	1.0	12.3	5.7
Cc1ccc(-c2ccc(=O)n(Cc3c(F)cccc3Cl)n2)cc1	-0.9	3.5	-1.2	-0.3	-26.6*	-1.1
C[C@H](NC(=O)C[C@@H]1CC[C@H]2[C@@H](COC[C@@H](O)CN2C(=O)Nc2cccc(F)c2)O1)c1ccccc1	-2.3	2.3	-14.5	7.6	-12.0	18.9*
CCOc1ccc(CNn2nnnc2N)cc1	1.1	-1.1	118.7*	/	/	/
CSc1nsc(SCC(=O)N2CCCc3ccccc32)n1	-3.0	10.2	92.0*	/	/	/
C[C@@H]1CN([C@@H](C)CO)C(=O)c2cc(C3=CCCCC3)cnc2O[C@@H]1CN(C)C(=O)c1ccccn1	-3.8	-2.2	23.5	-3.4	4.8	4.7
C[C@@H]1CN([C@H](C)CO)S(=O)(=O)c2ccc(C#Cc3ccc(F)cc3)cc2O[C@H]1CN(C)C(=O)NC1CCCCC1	-9.1	4.6	-45.0	7.5	-0.7	18.1*
C[C@@H]1CN([C@H](C)CO)C(=O)c2cc(NS(=O)(=O)c3ccccc3)ccc2O[C@@H](C)CCCCO[C@@H]1CN(C)C	-0.2	6.4	-16.7	30.9	-1.0	1.2
COc1ccc(-c2nc(CC(=O)O)cs2)cc1	-2.6	1.6	105.2*	/	/	/
Cc1ccc(S(=O)(=O)Nc2cccc3c2O[C@H](CN(C)S(=O)(=O)c2ccc(C)cc2)[C@@H](C)CN([C@H](C)CO)C3=O)cc1	-0.3	-3.9	0.7	-11.7	0.1	-4.3
CC1=C(C(=O)OC(C)(C)C)C(c2ccc3ccccc3c2)NC(=O)N1C (stereo not drawn)	0.3	65.5*	23.3	-0.4	-4.5	-3.1
Cc1cccc(S(=O)(=O)N[C@@H]2CC[C@H](CCNC(=O)CCN3CCCCC3)O[C@@H]2CO)c1	3.2	-5.8	-0.9	4.0	-1.2	1.6
O=C(Nc1ccc2c(c1)OCO2)c1ccc(Cl)c(S(=O)(=O)N2CCOCC2)c1	-0.5	/	0.6	0.3	-2.8	-0.2
Cc1cc(C)cc(N(C(C)C(=O)NCCC2=CCCCC2)S(C)(=O)=O)c1 (stereo not drawn)	2.0	-6.8	93.2*	1.8	-47.7	-2.0
SMILES	Cneo AK release	PGC1a acetyl inh	Statin myotox sup	S100A4 MyoIIA	Ecoli rRNA inh	SIRT5 block
COc1cccc(S(=O)(=O)N2C[C@H](O)COC[C@@H]3O[C@H](CC(=O)Nc4ccccc4)CC[C@H]32)c1	1.3	-4.0	13.6	-2.8	-1.8	4.3
COCC(=O)N1C[C@H](C)[C@H](OC)CN(C)C(=O)c2ccc(NC(=O)NC(C)C)cc2OC[C@@H]1C	80.2*	1.3	-7.1	-8.4	2.1	-6.5
COc1ccc(CN(C)C[C@H]2OCCCC[C@H](C)Oc3ccc(NS(=O)(=O)c4ccccc4)cc3C(=O)N([C@@H](C)CO)C[C@H]2C)cc1	-0.3	-4.7	/	1.5	-1.1	2.4
CCCOc1ccc(-c2nn(-c3ccccc3)cc2/C=C2\SC(N)=NC2=O)cc1C	-0.4	6.3	-5.4	1.0	7.3	-0.6
COc1ccc2c3c([nH]c2c1)[C@H](CO)N(C(=O)c1cccc(F)c1)CC31CCN(C(=O)CC2CC2)CC1	/	-2.0	/	-7.8	-1.3	1.2
CCCN1C[C@@H](C)[C@@H](OC)CN(C)C(=O)c2cc(NC(=O)COC)ccc2OC[C@@H]1C	58.3	-3.8	2.0	/	0.3	/
O=C(Nc1cc(F)ccc1F)N[C@@H]1CC[C@@H](CCn2cc(C3CC3)nn2)O[C@H]1CO	-4.4	-8.8	1.7	11.5	-2.6	0.8
CCOC(=O)c1ccc(NC(=S)Nc2ccc(C)cc2)cc1	-1.0	9.6	-0.7	-19.2	3.6	-4.2
CCOc1ccc(NC(=S)N2CCN(C/C=C/c3ccccc3)CC2)cc1	/	-1.3	/	-2.9	-28.0*	7.9
CCCN1CCN(CCCNC(=O)C(CC)n2nc(C)c3sc4ccccc4c3c2=O)CC1 (stereo not drawn)	-0.2	-1.1	16.6	112.7*	-0.5	1.1
O=C(CCN1C(=O)/C(=C/c2cccs2)SC1=S)Nc1ccc(C(=O)O)c(O)c1	-1.9	1.8	4.3	-0.3	-19.8	16.0*
CCC(=O)N(C)C[C@H]1Oc2cc(C#CC(C)(C)O)ccc2S(=O)(=O)N([C@H](C)CO)C[C@@H]1C	101.0*	-1.6	-5.5	-1.3	0.5	-0.6
C[C@@H]1CN([C@H](C)CO)C(=O)c2cccc(NC(=O)CCCCCC(=O)Nc3ccccc3N)c2O[C@H]1CN(C)S(=O)(=O)c1cccs1	/	-1.9	/	74.0*	-0.9	4.8
C[C@H](CO)N1C[C@H](C)[C@H](CN(C)S(=O)(=O)c2cccs2)Oc2c(NC(=O)C3CCCCC3)cccc2C1=O	-10.2	9.1	-76.0	?	-6.4	17.4*
CS(=O)(=O)N1[C@@H](CO)[C@@H](c2ccccc2)C12CN(C(=O)c1ccccc1F)C2	/	-3.4	/	15.6	0.3	19.4*
Cc1nc2nc(-c3ccccc3)cn2nc1C	-4.1	5.2	-54.4	-14.8	-25.9*	21.5*
CCCNC(=O)N1C[C@@H](C)[C@@H](OC)CN(C)C(=O)c2cc(NS(C)(=O)=O)ccc2OC[C@H]1C	-2.8	4.9	-2.2	-6.6	3.0	-8.5
C[C@@H]1CN([C@@H](C)CO)C(=O)c2cc(NC(=O)C3CCCCC3)ccc2O[C@@H]1CN(C)Cc1ccc(C(F)(F)F)cc1	-0.8	1.5	/	4.1	-5.9	11.4
O=C(O)c1ccc(OCc2ccc(C(=O)O)o2)cc1	/	/	/	0.3	2.0	-2.2
CN1CCN(c2nc(-c3ccccc3O)nc3ccccc23)CC1	/	/	/	7.1	-8.4	-1.3
CCOC(=O)C1CCN(C(=O)c2cc3c(-c4ccc(OC)c(OC)c4)nn(C)c3s2)CC1	1.8	-0.7	14.7	/	/	/
